Source: ChEMBL document CHEMBL4414643, “Pharmacokinetics of Phytocannabinoid Acids and Anticonvulsant Effect of Cannabidiolic Acid in a Mouse Model of Dravet Syndrome” (J Nat Prod, 2019)

Key:
[1] = Ratio of drug level in anesthetized C57BL/6J mouse brain to plasma at 5 mg/kg, ip administered as single dose measured upto 240 mins by LC-MS/MS analysis; assay type: ADME, organism-based; conditions: read-out: BPR
Outline: (§1)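 Male and female mice (C57BL/6J or C57BL/6J x 129 F1), postnatal days 21-28, single i.p. injection at 10 mL/kg in vegetable oil or ethanol–Tween 80–saline (1:1:18). Blood taken by cardiac puncture under isoflurane at time points 15–240 min. Plasma and PBS brain homogenate extracted with ice-cold acetonitrile, diazepam internal standard, quantified by LC-MS/MS. Mean concentrations per time point (n = 3-5); noncompartmental analysis.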

[2] = Drug metabolism in plasma of anesthetized C57BL/6J mouse assessed as decrease in decarboxylation of parent compound at 5 mg/kg, ip by LC-MS/MS analysis; assay type: ADME, organism-based; conditions: in vivo
Outline: (§2)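 Mice aged 21-28 days postnatal received one i.p. dose (10 mL/kg), and plasma and brain were sampled at 15–240 min. Decarboxylated neutral cannabinoids were measured by LC-MS/MS against known standards, alongside the parent acid.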

[3] = AUC in anesthetized C57BL/6J mouse brain at 5 mg/kg, ip administered as single dose measured upto 240 mins by LC-MS/MS analysis; assay type: ADME, organism-based; parameters: time < 4 hr, dose 5 mg/kg, route intraperitoneal; outline: as §1
[4] = Cmax in anesthetized C57BL/6J mouse plasma at 5 mg/kg, ip administered as single dose measured upto 240 mins by LC-MS/MS analysis; assay type: ADME, organism-based; parameters: dose 5 mg/kg, route intraperitoneal; outline: as §1
[5] = Dissociation constant, pKa of compound; assay type: physicochemical
[6] = AUC in anesthetized C57BL/6J mouse plasma at 5 mg/kg, ip administered as single dose measured upto 240 mins by LC-MS/MS analysis; assay type: ADME, organism-based; parameters: dose 5 mg/kg, time < 4 hr, route intraperitoneal; outline: as §1
[7] = Partition coefficient, log P of compound; assay type: physicochemical; conditions: octanol/water
[8] = Tmax in anesthetized C57BL/6J mouse plasma at 5 mg/kg, ip administered as single dose measured upto 240 mins by LC-MS/MS analysis; assay type: ADME, organism-based; outline: as §1
[9] = Drug metabolism in brain of anesthetized C57BL/6J mouse assessed as decrease in decarboxylation of parent compound at 5 mg/kg, ip by LC-MS/MS analysis; assay type: ADME, organism-based; conditions: in vivo; outline: as §2
[10] = Half life in anesthetized C57BL/6J mouse brain at 5 mg/kg, ip administered as single dose measured upto 240 mins by LC-MS/MS analysis; assay type: ADME, organism-based; outline: as §1
[11] = Half life in anesthetized C57BL/6J mouse plasma at 5 mg/kg, ip administered as single dose measured upto 240 mins by LC-MS/MS analysis; assay type: ADME, organism-based; outline: as §1
[12] = Tmax in anesthetized C57BL/6J mouse brain at 5 mg/kg, ip administered as single dose measured upto 240 mins by LC-MS/MS analysis; assay type: ADME, organism-based; outline: as §1
[13] = Cmax in anesthetized C57BL/6J mouse brain at 5 mg/kg, ip administered as single dose measured upto 240 mins by LC-MS/MS analysis; assay type: ADME, organism-based; parameters: dose 5 mg/kg, route intraperitoneal; outline: as §1
[14] = Ratio of drug level in anesthetized C57BL/6J mouse brain to plasma at 10 mg/kg, ip administered as single dose measured upto 240 mins by LC-MS/MS analysis; assay type: ADME, organism-based; conditions: read-out: BPR; outline: as §1
[15] = Half life in anesthetized C57BL/6J mouse plasma at 10 mg/kg, ip administered as single dose measured upto 240 mins by LC-MS/MS analysis; assay type: ADME, organism-based; outline: as §1
[16] = Tmax in anesthetized C57BL/6J mouse plasma at 10 mg/kg, ip administered as single dose measured upto 240 mins by LC-MS/MS analysis; assay type: ADME, organism-based; outline: as §1
[17] = Drug uptake in plasma of anesthetized C57BL/6J mouse at 10 mg/kg, ip by LC-MS/MS analysis; assay type: ADME, organism-based; conditions: in vivo; outline: as §2
[18] = Cmax in anesthetized C57BL/6J mouse plasma at 10 mg/kg, ip administered as single dose measured upto 240 mins by LC-MS/MS analysis; assay type: ADME, organism-based; parameters: dose 10 mg/kg, route intraperitoneal; outline: as §1
[19] = Drug uptake in plasma of anesthetized C57BL/6J mouse assessed as purity of compound at 10 mg/kg, ip by LC-MS/MS analysis; assay type: ADME, organism-based; conditions: in vivo; outline: as §2
[20] = AUC in anesthetized C57BL/6J mouse plasma at 10 mg/kg, ip administered as single dose measured upto 240 mins by LC-MS/MS analysis; assay type: ADME, organism-based; parameters: time < 4 hr, dose 10 mg/kg, route intraperitoneal; outline: as §1
[21] = Cmax in anesthetized C57BL/6J mouse brain at 10 mg/kg, ip administered as single dose measured upto 240 mins by LC-MS/MS analysis; assay type: ADME, organism-based; parameters: dose 10 mg/kg, route intraperitoneal; conditions: in vivo, 4 h; outline: as §1
[22] = Tmax in anesthetized C57BL/6J mouse brain at 10 mg/kg, ip administered as single dose measured upto 240 mins by LC-MS/MS analysis; assay type: ADME, organism-based; outline: as §1
[23] = Drug metabolism in brain of anesthetized C57BL/6J mouse at 10 mg/kg, ip by LC-MS/MS analysis; assay type: ADME, organism-based; conditions: in vivo; outline: as §2
[24] = Half life in anesthetized C57BL/6J mouse brain at 10 mg/kg, ip administered as single dose measured upto 240 mins by LC-MS/MS analysis; assay type: ADME, organism-based; outline: as §1

For `C=C(C)[C@@H]1CCC(C)=C[C@H]1c1c(O)cc(CCC)c(C(=O)O)c1O`, the Kp at 4 h [1] was 0.02, the Drug metabolism [2] was “Metabolite_Notdetected” and the AUC at 4 h [3] was 550 ng·h/mL. For the same compound, the Cmax [4] was 21000 ng/mL, the pKa [5] was 2.91 and the AUC at 4 h [6] was 24800 ng·h/mL. The logP [7] was 5.94, the Tmax [8] was 15 min and the Drug metabolism [9] was “Metabolite_Notdetected”. The half-life [10] was 19 min, the half-life [11] was 49 min and the Tmax [12] was 30 min. For the same compound, the Cmax ([13]; C57BL/6J, brain, read-out: Cmax) was 800 ng/mL.
Work on `CCCc1cc(O)c(C/C=C(\C)CCC=C(C)C)c(O)c1C(=O)O` yielded a Kp at 4 h [14] of 0.04, a half-life [15] of 204 min and a Tmax [16] of 15 min. It also gave a Drug uptake [17] of 0.2%, a pKa [5] of 2.92 and a Cmax [18] of 34400 ng/mL. It also gave a Drug uptake [19] of 97%, a logP [7] of 6.46 and an AUC at 4 h [20] of 199000 ng·h/mL. For the same compound, the Cmax [21] was 3.8 ng/mg, the Tmax [22] was 90 min and the Drug metabolism [23] was “Metabolite_Notdetected”. It also gave a half-life [24] of 29 min.
With `CCCCCc1cc2c(c(O)c1C(=O)O)C=CC(C)(CCC=C(C)C)O2` (stereo not given) the Drug metabolism [2] was “Metabolite_Notdetected”, the Cmax [4] was 3300 ng/mL and the pKa [5] was 2.87. The AUC at 4 h [6] was 2880 ng·h/mL, the logP [7] was 6.91 and the Tmax [8] was 30 min. The Drug metabolism [9] was “Metabolite_Notdetected”, the half-life [11] was 24 min and the Cmax ([13]; in vivo, 4 h, BLD = below limit of detection) was “Bld”.
